Assay outcomes deposited in PubChem by several laboratories.
bovine MsrA act: bovine MsrA enzyme activators, primary screen, biochemical, absorbance, HTS; activation, % at 10.6 µM; Methionine sulfoxide reductase A (Bos taurus); purified bovine MsrA, absorbance read-out; hit rate 0.3% among 360,000; in the data active = activation above about 7.5%
HTR2A ag: mouse Htr2a agonists via beta-arrestin recruitment, primary screen, cell-based, luminescence | AID 624169, 2012 | CHO-K1 mHTR2A beta-arrestin complementation; percent of 30 µM serotonin response | activation, % at 7.6 µM | hit rate 0.66% among 360,000;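 active = activation above a run cutoff, the mean activation of all tested compounds plus 3 SD, cut at about 14% in these data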
AHR act: AHR activators, primary screen, cell-based, luminescence, luciferase reporter, human | Aryl hydrocarbon receptor (Homo sapiens), P35869 | AHR-responsive luciferase reporter cells | activation, % at 5 µM | hit rate 2.5% among 320,000 | AID 2796, 2010; in the data active = activation above about 47%
Tb MetRS inh: T. brucei MetRS inhibitors, primary screen, biochemical, luminescence. methionyl-tRNA synthetase (Trypanosoma brucei brucei). purified T. brucei MetRS, ATP depletion, Kinase-Glo luminescence. inhibition, % at 11.9 µM. hit rate 0.4% among 360,000;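 active = inhibition above a per-plate cutoff of the control wells' mean inhibition plus 3 SD, cut at about 5.5% in these data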
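System: purified T. brucei MetRS enzyme / Detection: Kinase-Glo luciferase luminescence reporting remaining unconsumed ATP / Medium: HEPES buffer with MgCl2, KCl, DTT, spermine, BSA, pyrophosphatase / Replication: singlicate, one well per compound / Evaluation: percent inhibition relative to median high and low control wells / Schedule: 2 h aminoacylation at 25 °C after 15 min preincubation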
MsrA inhibitor: bovine MsrA enzyme inhibitors, primary screen, biochemical, absorbance, HTS; AID 651718, 2012; inhibition, % at 15.5 µM; purified bovine MsrA, absorbance read-out; Methionine sulfoxide reductase A (Bos taurus); hit rate 0.75% among 360,000; in the data active = inhibition above about 4.5%
AI-2 QS mod: Vibrio harveyi AI-2 quorum sensing modulators, primary screen, JMH597 strain, luminescence/OD600 ratio; hit rate 0.4% among 300,000; activity change, % at 7.5 µM; Vibrio harveyi JMH597 AI-2 luminescence/OD600 ratio, 9 h; stronger effect = lower value; strain lacks LuxN and CqsS sensors; 0 = neutral-control median; in the data active = activity change below about -75%, passing the limit was not always enough;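 note: luminescence divided by OD600 gain over 9 h not by final OD600 alone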
OPRM1 ag: OPRM1 agonists via beta-arrestin recruitment, confirmation, counter-screen for mouse HTR2A agonist project, cell-based, luminescence, single concentration | U2OS OPRM1 beta-arrestin PathHunter; DMSO 0%, DAMGO 9.3 µM 100% | hit rate 5.3% among 2,300 | activation, % at 9.3 µM | AID 624380, 2012 | shares compounds with HTR2A ag;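 active = mean activation above the mean of DMSO-only wells plus 3 SD, cut at about 0.5% in these data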
HTR2A ag conf: mouse HTR2A agonists, beta-arrestin recruitment, confirmation, cell-based, luminescence, CHO-K1 PathHunter, triplicate | activation, % at 7.6 µM | hit rate 19% among 2,300 | DMSO 0%, 30 µM serotonin 100% | AID 624381, 2012 | shares compounds with HTR2A ag;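 active = mean activation across triplicates above the hit threshold derived in the original primary screen, cut at about 15% in these data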
Hits are given with their value. Most compounds without a hit are left out; they make up all but 4.4% or so of the library.

`COc1ccc(S(=O)(=O)N(C)CC(=O)N2CCCCC2)cc1Cl` gave bovine MsrA act inactive, HTR2A ag 15, AHR act inactive, Tb MetRS inh inactive, MsrA inhibitor inactive, AI-2 QS mod inactive, OPRM1 ag inactive and HTR2A ag conf inactive.
COc1ccc(NC(=O)c2ccc(F)cc2)cc1S(=O)(=O)Nc1cc(C)ccc1Br was read as bovine MsrA act inactive, HTR2A ag inactive, AHR act inactive, Tb MetRS inh inactive, MsrA inhibitor inactive and AI-2 QS mod inactive.
For N#Cc1ccccc1C[C@H](N)C(=O)NC[C@H]1O[C@@H](n2ccc(N)nc2=O)[C@H](O)[C@@H]1O the results were bovine MsrA act inactive, HTR2A ag 29, Tb MetRS inh inactive, MsrA inhibitor inactive, OPRM1 ag inactive and HTR2A ag conf inactive.
CCCCNC(=O)c1nc(-c2cc3ccccc3[nH]2)oc1-c1cccc(C(F)(F)F)c1 was read as HTR2A ag 16, Tb MetRS inh inactive, MsrA inhibitor inactive, OPRM1 ag 0.7 and HTR2A ag conf inactive.
`Cc1ccc(S(=O)(=O)CCC(=O)NCc2ccccc2F)cc1` gave bovine MsrA act inactive, HTR2A ag inactive, AHR act inactive, Tb MetRS inh inactive, MsrA inhibitor inactive and AI-2 QS mod inactive.
For CCOC(=O)C1=C(C)NC(C)=C(C(=O)OCC)C1C(=O)O the results were bovine MsrA act inactive, HTR2A ag inactive, AHR act inactive, Tb MetRS inh inactive, MsrA inhibitor inactive and AI-2 QS mod inactive.
For CC(=O)NC(Cc1ccccc1)C(=O)NC1CCN(C(=O)c2cnccn2)CC1 (centres undefined) the results were bovine MsrA act inactive, HTR2A ag 19, AHR act inactive, Tb MetRS inh inactive, MsrA inhibitor inactive, AI-2 QS mod inactive, OPRM1 ag inactive and HTR2A ag conf inactive.
For c1ccc2cc(CN3CCOCC3)ccc2c1 the results were bovine MsrA act inactive, HTR2A ag 20, AHR act inactive, Tb MetRS inh inactive, MsrA inhibitor inactive, AI-2 QS mod inactive, OPRM1 ag inactive and HTR2A ag conf inactive.
For O=C(O)c1ccc(NC(=O)c2cccc(S(=O)(=O)Nc3ccc(C(=O)O)cc3)c2)cc1 the results were bovine MsrA act inactive, HTR2A ag 16.1, AHR act inactive, Tb MetRS inh inactive, MsrA inhibitor inactive, AI-2 QS mod inactive, OPRM1 ag inactive and HTR2A ag conf inactive.
Screening CCOc1ccc(NC(=S)N2c3ccccc3CC2C)cc1 (centres undefined) returned bovine MsrA act inactive, HTR2A ag 16, AHR act inactive, Tb MetRS inh inactive, MsrA inhibitor inactive, AI-2 QS mod inactive, OPRM1 ag inactive and HTR2A ag conf inactive.
CCc1nc2c(OCCn3cccc3)cccn2c1N(C=O)Cc1ccccc1 was read as bovine MsrA act inactive, HTR2A ag inactive, Tb MetRS inh inactive and MsrA inhibitor inactive.
Screening CCOc1ccc(S(=O)(=O)NCC2(N3CCCCC3)CCCCC2)cc1 returned bovine MsrA act inactive, HTR2A ag 17, Tb MetRS inh inactive, MsrA inhibitor inactive, OPRM1 ag inactive and HTR2A ag conf inactive.
